This is an account of results in ChEMBL document CHEMBL3351359, “Design and synthesis of novel 2,4-diaryl-5H-indeno[1,2-b]pyridine derivatives, and their evaluation of topoisomerase inhibitory activity and cytotoxicity” (Bioorg Med Chem, 2015).

What is called inhibition is the percentage by which the read-out fell short of the control. What is called IC50 is the concentration at which inhibition is half-maximal. Read a low IC50 as higher potency.

Assay [1] concerns the target DNA topoisomerase 2-alpha (Homo sapiens) (UniProt P11388). Description: Inhibition of human recombinant topoisomerase-2 alpha assessed as conversion of super-coiled plasmid DNA pBR322 to relaxed DNA at 100 uM after 30 mins by ethidium bromide staining-based agarose gel electrophoresis (reference value: 87.8%). An outline of the steps:
(§1)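 Supercoiled pBR322 (200 ng) incubated with 1 unit human topo IIα, with or without compound, for 30 min at 30 °C. Buffer: 10 mM Tris-HCl pH 7.9, 50 mM NaCl, 5 mM MgCl2, 1 mM EDTA, 1 mM ATP, 15 μg/mL BSA. Stopped with EDTA. Run on 1% agarose in TAE at 25 V for 4 h, stained with ethidium bromide, supercoiled DNA quantified under UV.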

Assay [2] addresses T1, DNA topoisomerase 1 (Homo sapiens) (UniProt P11387).
T1 sequence (whole entry): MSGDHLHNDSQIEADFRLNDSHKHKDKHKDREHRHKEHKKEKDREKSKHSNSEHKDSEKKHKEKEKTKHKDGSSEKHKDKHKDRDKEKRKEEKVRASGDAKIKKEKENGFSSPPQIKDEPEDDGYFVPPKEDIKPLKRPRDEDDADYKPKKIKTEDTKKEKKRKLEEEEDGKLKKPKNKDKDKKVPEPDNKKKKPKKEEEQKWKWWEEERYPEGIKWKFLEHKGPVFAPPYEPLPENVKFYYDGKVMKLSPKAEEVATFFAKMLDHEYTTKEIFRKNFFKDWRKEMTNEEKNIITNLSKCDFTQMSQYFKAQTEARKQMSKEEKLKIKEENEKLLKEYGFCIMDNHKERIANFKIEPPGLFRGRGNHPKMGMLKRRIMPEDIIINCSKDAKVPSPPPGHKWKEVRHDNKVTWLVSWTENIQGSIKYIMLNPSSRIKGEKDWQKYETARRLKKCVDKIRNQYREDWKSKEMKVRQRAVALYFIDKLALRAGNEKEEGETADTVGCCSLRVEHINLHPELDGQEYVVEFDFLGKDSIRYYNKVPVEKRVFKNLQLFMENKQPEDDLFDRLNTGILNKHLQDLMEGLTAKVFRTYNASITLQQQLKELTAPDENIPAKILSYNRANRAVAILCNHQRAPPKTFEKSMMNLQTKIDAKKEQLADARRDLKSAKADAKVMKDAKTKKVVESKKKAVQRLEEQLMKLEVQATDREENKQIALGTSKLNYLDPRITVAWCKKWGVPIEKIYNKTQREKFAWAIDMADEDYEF
The assay is described as follows: Inhibition of human recombinant topoisomerase-1 assessed as conversion of super-coiled plasmid DNA pBR322 to relaxed DNA at 100 uM after 30 mins by ethidium bromide staining-based agarose gel electrophoresis (reference value: 62.9%). Put shortly:
(§2)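 Relaxation of supercoiled pBR322 (100 ng) by 0.4 units recombinant human topo I, with or without compound (20 mM DMSO stocks), for 30 min at 37 °C. Buffer: 10 mM Tris-HCl pH 7.9, 150 mM NaCl, 0.1% BSA, 1 mM spermidine, 5% glycerol. Stopped with sarcosyl. Run on 1% agarose in TAE at 15 V for 7 h, stained with ethidium bromide, bands quantified under UV.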

The next assay relates to MCF7. The assay is described as follows: Cytotoxicity against human MCF7 cells after 2 days by CCK-8 assay. Format: functional, cell-based. The conditions noted are these: MCF7, 48 h. Put shortly:
(§3)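 Cells seeded at 2~4 × 10^4 per well, grown overnight in medium with 10% FBS at 37 °C, 5% CO2. On day 2, after 4 h FBS starvation, medium replaced with medium containing graded compound concentrations. On day 4, CCK-8 added for 4 h, then absorbance read at 450 nm. IC50 from four-parameter logistic fit. Mean ± S.D. of three experiments, each run in triplicate.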
In general terms: Tetrazolium assays rely on reduction of a dye to a coloured formazan, in cell work by metabolically active cells.

The subject of the next assay is DU-145. The assay is described as follows: Cytotoxicity against human DU145 cells after 2 days by CCK-8 assay. The conditions noted are these: DU-145, 48 h. Format: functional, cell-based. Put shortly:
as §3

Assay [3] in a line: Cytotoxicity against human HCT15 cells after 2 days by CCK-8 assay. In kind it is functional, cell-based. The note with it: HCT-15, 48 h. Put shortly: as §3
The target in assay [4] is DNA topoisomerase 2-alpha (Homo sapiens) (UniProt P11388). The assay is described as follows: Inhibition of human recombinant topoisomerase-2 alpha assessed as conversion of super-coiled plasmid DNA pBR322 to relaxed DNA at 100 uM after 30 mins by ethidium bromide staining-based agarose gel electrophoresis relative to etoposide.
Assay [5] concerns the target T1, DNA topoisomerase 1 (Homo sapiens). Description: Inhibition of human recombinant topoisomerase-1 assessed as conversion of super-coiled plasmid DNA pBR322 to relaxed DNA at 100 uM after 30 mins by ethidium bromide staining-based agarose gel electrophoresis relative to camptothecin.
Assay [6] concerns the target DNA topoisomerase 2-alpha (Homo sapiens) (UniProt P11388). Description: Inhibition of human recombinant topoisomerase-2 alpha assessed as conversion of super-coiled plasmid DNA pBR322 to relaxed DNA at 100 uM after 30 mins by ethidium bromide staining-based agarose gel electrophoresis (reference value: 83.7%). Put shortly:
as §1

The target is the same in assay [7]. The assay is described as follows: Inhibition of human recombinant topoisomerase-2 alpha assessed as conversion of super-coiled plasmid DNA pBR322 to relaxed DNA at 20 uM after 30 mins by ethidium bromide staining-based agarose gel electrophoresis (reference value: 42.1%). Put shortly:
as §1

Assay [8] addresses T1, DNA topoisomerase 1 (Homo sapiens). Description: Inhibition of human recombinant topoisomerase-1 assessed as conversion of super-coiled plasmid DNA pBR322 to relaxed DNA at 100 uM after 30 mins by ethidium bromide staining-based agarose gel electrophoresis (reference value: 51.5%). Put shortly: as §2
The subject of another assay is HeLa. Description: Cytotoxicity against human HeLa cells after 2 days by CCK-8 assay. Format: functional, cell-based. The conditions noted are these: 48 h. An outline of the steps:
as §3

The target of assay [9] is DNA topoisomerase 2-alpha (Homo sapiens) (UniProt P11388). The assay is described as follows: Inhibition of human recombinant topoisomerase-2 alpha assessed as conversion of super-coiled plasmid DNA pBR322 to relaxed DNA at 100 uM after 30 mins by ethidium bromide staining-based agarose gel electrophoresis (reference value: 32.4%). Put shortly:
as §1

Assay [10] addresses T1, DNA topoisomerase 1 (Homo sapiens). The assay is described as follows: Inhibition of human recombinant topoisomerase-1 assessed as conversion of super-coiled plasmid DNA pBR322 to relaxed DNA at 100 uM after 30 mins by ethidium bromide staining-based agarose gel electrophoresis (reference value: 45.2%). An outline of the steps:
as §2

Assay [11] addresses DNA topoisomerase 2-alpha (Homo sapiens) (UniProt P11388). Description: Inhibition of human recombinant topoisomerase-2 alpha assessed as conversion of super-coiled plasmid DNA pBR322 to relaxed DNA at 20 uM after 30 mins by ethidium bromide staining-based agarose gel electrophoresis (reference value: 46.7%). An outline of the steps:
as §1

DNA topoisomerase 2-alpha (Homo sapiens), sequence (P11388 whole entry): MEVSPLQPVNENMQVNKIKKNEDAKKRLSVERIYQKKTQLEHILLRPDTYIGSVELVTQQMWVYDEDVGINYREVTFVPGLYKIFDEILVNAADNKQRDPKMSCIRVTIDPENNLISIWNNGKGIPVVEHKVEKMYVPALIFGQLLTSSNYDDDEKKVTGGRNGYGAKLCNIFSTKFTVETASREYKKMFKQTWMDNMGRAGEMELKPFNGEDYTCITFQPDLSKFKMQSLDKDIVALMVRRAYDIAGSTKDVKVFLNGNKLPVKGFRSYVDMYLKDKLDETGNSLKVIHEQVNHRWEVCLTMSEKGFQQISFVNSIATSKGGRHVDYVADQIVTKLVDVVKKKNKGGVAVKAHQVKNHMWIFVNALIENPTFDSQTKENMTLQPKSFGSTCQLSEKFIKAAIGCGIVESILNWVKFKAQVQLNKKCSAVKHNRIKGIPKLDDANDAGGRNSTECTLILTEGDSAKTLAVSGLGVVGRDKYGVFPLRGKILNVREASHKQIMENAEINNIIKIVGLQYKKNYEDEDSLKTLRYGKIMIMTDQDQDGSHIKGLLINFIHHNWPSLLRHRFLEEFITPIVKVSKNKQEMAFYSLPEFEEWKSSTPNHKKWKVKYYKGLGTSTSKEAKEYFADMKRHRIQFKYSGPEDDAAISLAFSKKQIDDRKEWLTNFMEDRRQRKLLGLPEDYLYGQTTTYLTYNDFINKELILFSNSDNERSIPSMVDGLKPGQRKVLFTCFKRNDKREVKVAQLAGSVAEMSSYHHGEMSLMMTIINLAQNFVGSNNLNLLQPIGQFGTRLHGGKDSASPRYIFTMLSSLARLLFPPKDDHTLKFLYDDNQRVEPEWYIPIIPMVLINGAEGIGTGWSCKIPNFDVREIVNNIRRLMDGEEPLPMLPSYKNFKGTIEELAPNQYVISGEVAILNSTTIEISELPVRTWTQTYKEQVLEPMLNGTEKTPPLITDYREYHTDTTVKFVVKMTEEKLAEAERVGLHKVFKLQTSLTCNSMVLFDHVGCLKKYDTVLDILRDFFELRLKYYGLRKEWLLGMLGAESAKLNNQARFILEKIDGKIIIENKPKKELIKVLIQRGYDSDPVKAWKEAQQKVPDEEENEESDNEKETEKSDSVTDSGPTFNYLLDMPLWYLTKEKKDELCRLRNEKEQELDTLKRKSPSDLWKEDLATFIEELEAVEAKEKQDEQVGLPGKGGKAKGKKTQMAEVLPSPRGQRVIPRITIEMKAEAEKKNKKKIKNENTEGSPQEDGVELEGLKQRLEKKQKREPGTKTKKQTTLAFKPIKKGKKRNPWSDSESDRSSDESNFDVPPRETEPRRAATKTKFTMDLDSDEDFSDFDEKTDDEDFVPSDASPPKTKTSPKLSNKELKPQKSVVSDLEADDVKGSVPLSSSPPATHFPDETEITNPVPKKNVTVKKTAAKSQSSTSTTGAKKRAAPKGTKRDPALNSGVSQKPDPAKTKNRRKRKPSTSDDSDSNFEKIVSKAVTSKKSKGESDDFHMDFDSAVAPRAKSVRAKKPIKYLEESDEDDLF

Take `c1csc(-c2cc(-c3cccs3)c3c(n2)-c2ccccc2C3)c1`: the inhibition in [1] was 9.8%; in assay [2] it was 4.7%. For the same molecule, the IC50 (in the assay with MCF7; in the assay with DU-145; in assay [3]) was greater than 50 µM in each case.

Regarding `c1ccc(-c2cc(-c3cccnc3)c3c(n2)-c2ccsc2CC3)cc1`, the Ratio in assay [4] is less than 0.2; in [5], 1.15.

As for `c1csc(-c2cc(-c3ccsc3)nc3c2Cc2ccccc2-3)c1`, the figures for the inhibition in [1] and in assay [2] were 17.8% and 4.1%, respectively. Also, the IC50 (in the assay on MCF7; in the assay on DU-145; in assay [3]) was greater than 50 µM throughout.

As for `c1coc(-c2cc(-c3ccoc3)c3c(n2)-c2ccccc2OC3)c1`, the Ratio in [4] amounted to 0.89; in assay [5], 1.2.

Regarding `c1csc(-c2cc(-c3ccoc3)c3c(n2)-c2ccccc2C3)c1`, the inhibition in assay [6] was found to be 100%; in assay [7], 66.7%; in assay [8], 1.7%. Also, the IC50 in the assay with MCF7 is greater than 50 µM; in the assay on HeLa, greater than 50 µM; in the assay with DU-145 it was 37.3 µM; in assay [3] it was 34.6 µM. For the same molecule, the Ratio is 1.19 in assay [4] and less than 0.2 in assay [5].

As for `c1cncc(-c2cc(-c3ccoc3)c3c(n2)-c2ncccc2CC3)c1`, the Ratio in [4] is less than 0.2; in assay [5] it was 1.36.

`c1coc(-c2cc(-c3cccs3)c3c(n2)-c2ccccc2C3)c1`: the inhibition in assay [6] came to 83.9%; in [7], 79.6%; in assay [8], 2%. The IC50 is greater than 50 µM with MCF7, greater than 50 µM in the assay on HeLa, greater than 50 µM with DU-145 and 23.6 µM in assay [3]. Moreover, the Ratio in assay [4] was 1; in assay [5], less than 0.2.

For `c1cncc(-c2cc(-c3ccncc3)c3c(n2)-c2ccsc2CC3)c1`, the Ratio in assay [4] was less than 0.2; in [5], 0.49.

As to `c1coc(-c2cc(-c3ccco3)c3oc4ccccc4c3n2)c1`, the Ratio in assay [4] is 1.11. Also, in assay [5], the fold change (FC) turned out to be 0.6.

In the case of `c1ccc(-c2cc(-c3ccoc3)c3c(n2)-c2ccccc2C3)nc1`, the inhibition is 17.5% in assay [9] and 8.6% in assay [10].

Regarding `c1ccc(-c2cc(-c3ccsc3)nc3c2Cc2ccccc2-3)cc1`, the inhibition in assay [1] is 72.5%; in assay [11], 0%; in [2] it was 0.5%. Further, the IC50 (in the assay on MCF7; with DU-145; in assay [3]) was greater than 50 µM throughout. Besides, the Ratio in [4] is 0.83; in assay [5] it was less than 0.2.

Regarding `COc1cc([C@@H]2c3cc4c(cc3[C@@H](O[C@@H]3O[C@@H]5CO[C@@H](C)O[C@H]5[C@H](O)[C@H]3O)[C@H]3COC(=O)[C@H]23)OCO4)cc(OC)c1O` [ETOPOSIDE], the values for the IC50 (in the assay on MCF7; with HeLa; in assay [3]) were 0.73 µM, 1.26 µM and 1.1 µM, respectively.

With `c1ccc(-c2cc(-c3ccccn3)c3c(n2)-c2ccccc2C3)nc1`, the figures for the inhibition in [9] and in assay [10] were 10.2% and 6.2%, respectively.

Take `c1ccc(-c2cc(-c3ccccn3)nc3c2oc2ccccc23)cc1`: the Ratio is less than 0.2 in assay [4] and 1.15 in [5].

Turning to `c1ccc(-c2cc(-c3ccsc3)nc3c2COc2ccccc2-3)cc1`, the Ratio in [4] worked out at 1.13; in [5], 1.67.

On to `c1csc(-c2cc(-c3ccoc3)c3c(n2)-c2ccccc2CC3)c1`, for which the Ratio was less than 0.2 in assay [4] and 0.53 in assay [5].

Consider `c1ccc(-c2cc(-c3ccsc3)c3c(n2)-c2ccccc2C3)nc1`, for which the inhibition in assay [1] was determined as 15%; in [2], 1.1%.

As to `COc1cccc2c1C(=O)c1c(O)c3c(c(O)c1C2=O)C[C@@](O)(C(=O)CO)C[C@@H]3O[C@H]1C[C@H](N)[C@H](O)[C@H](C)O1` [DOXORUBICIN], the half-inhibitory concentration (IC50) in the assay with MCF7 is 0.4 µM; in [3], 1.08 µM.

In the case of `c1coc(-c2cc(-c3cccs3)nc3c2CCc2ccccc2-3)c1`, the Ratio in [4] is less than 0.2; in assay [5], 0.97.

In the case of `c1ccc(-c2cc(-c3cccnc3)nc3c2COc2ccccc2-3)nc1`, the Ratio in assay [4] is less than 0.2; in assay [5] it was 1.58.

As to `c1ccc(-c2cc(-c3cccs3)nc3c2Cc2ccccc2-3)cc1`, the figures for the inhibition in assay [1], in [11] and in assay [2] were 56%, 0% and 5.8%, respectively. The IC50 (with MCF7; in the assay on DU-145; in assay [3]) was greater than 50 µM each time.

As to `c1csc(-c2cc(-c3ccsc3)c3c(n2)-c2ccccc2C3)c1`, the values for the inhibition in assay [1], in assay [11] and in assay [2] were 100%, 0% and 10.1%, respectively. The IC50 (with MCF7; in the assay with DU-145; in [3]) was greater than 50 µM each time. Moreover, the Ratio in [4] is 1.14; in assay [5], less than 0.2.

As to `CC[C@@]1(O)C(=O)OCc2c1cc1n(c2=O)Cc2cc3ccccc3nc2-1` [CAMPTOTHECIN], the IC50 turned out to be 0.08 µM in the assay on MCF7, 0.11 µM in the assay on DU-145 and 0.26 µM in assay [3].

Consider `c1ccc(-c2cc(-c3ccco3)nc3c2oc2ccccc23)cc1`, for which the Ratio in assay [4] is 1.11; in assay [5], less than 0.2.

In the case of `c1ccc2c(c1)OCc1c(-c3ccsc3)cc(-c3ccsc3)nc1-2`, the figures for the Ratio in assay [4] and in assay [5] were 0.9 and 1.42, respectively.

Regarding `c1ccc(-c2cc(-c3ccco3)c3c(n2)-c2ncccc2CC3)nc1`, the Ratio was less than 0.2 in assay [4] and 1.25 in [5].

`c1ccc(-c2cc(-c3ccccn3)nc3c2Cc2ccccc2-3)cc1`: the inhibition in [9] came to 12.3%; in assay [10] it was 0%.

Regarding `c1ccc(-c2cc(-c3ccco3)c3c(n2)-c2ccccc2C3)nc1`, the inhibition in [9] amounted to 17.7%; in [10], 0.6%.

With `c1ccc(-c2cc(-c3ccco3)c3oc4ccccc4c3n2)cc1`, the Ratio in [4] stood at 1.24. Further, the fold change (FC) in assay [5] is less than 0.2.

`c1ccc(-c2cc(-c3ccsc3)nc3c2Cc2ccccc2-3)nc1`: the inhibition in assay [1] is 3.2%; in [2] it was 3.5%. The half-inhibitory concentration (IC50) (in the assay with MCF7; in the assay on DU-145; in assay [3]) was greater than 50 µM each time.

As to `c1ccc(-c2cc(-c3cccs3)nc3c2Cc2ccccc2-3)nc1`, the inhibition in [1] was 18.1%; in assay [2], 4.5%. Moreover, the IC50 was 43.3 µM in the assay with MCF7, greater than 50 µM in the assay on DU-145 and 9.63 µM in [3].
